From ChEMBL document CHEMBL4014346, “Lead Optimization Generates CYP11B1 Inhibitors of Pyridylmethyl Isoxazole Type with Improved Pharmacological Profile for the Treatment of Cushing's Disease” (J Med Chem, 2017)

Key:
[1] = target: CYP2C9 (Homo sapiens, UniProt P11712); assay: Inhibition of recombinant human CYP2C9 expressed in baculovirus infected insect cell microsomes at 1 uM relative to control; type: ADME
Method in brief: (§1)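 Recombinant human CYP1A2, 2B6, 2C9, 2C19, 2D6 and 3A4 in baculovirus-infected insect-cell microsomes, assayed per kit instructions; test compound at 1 µM, percent inhibition.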

[2] = Plasma concentration in Sprague-Dawley rat at 100 mg/kg, po administered as single dose after 4 hrs by HPLC-MS/MS analysis; type: ADME, organism-based
Method in brief: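 One female Sprague-Dawley rat dosed orally with a suspension in 0.5% porcine gelatin/5% mannitol in water, under 2% isoflurane. Tail-vein blood in citrate; plasma precipitated with acetonitrile containing diphenhydramine internal standard and quantified by HPLC-MS/MS.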

[3] = system: Salmonella typhimurium; assay: Mutagenicity in Salmonella typhimurium TA7001/7002/7003/7004/7005/7006 up to 100 uM in presence of rat liver S9 fraction by Ames 2 assay; type: toxicity; settings: salmonella enterica subsp. enterica serovar typhimurium
Method in brief: (§2)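 AMES II kit with Salmonella typhimurium TA98 and TA7001–TA7006, run with or without rat liver S9 fraction according to the kit instructions.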

[4] = system: Salmonella typhimurium; assay: Mutagenicity in Salmonella typhimurium TA7001/7002/7003/7004/7005/7006 up to 100 uM by Ames 2 assay; type: toxicity; settings: salmonella enterica subsp. enterica serovar typhimurium; method in brief: as §2
[5] = target: CYP2C19 (Homo sapiens, UniProt P33261); assay: Inhibition of recombinant human CYP2C19 expressed in baculovirus infected insect cell microsomes at 1 uM relative to control; type: ADME; method in brief: as §1
[6] = Half life in human liver S9 fractions at 1 uM in presence of NADPH/UDPGA by LC-MS/MS analysis; type: ADME
Method in brief: (§3)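 Samples taken at 0, 5, 15 and 60 min, stopped with cold acetonitrile containing internal standard. Remaining parent measured by LC-MS/MS.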

[7] = Cytotoxicity against HEK293 cells assessed as reduction in cell viability after 66 hrs by MTT assay; type: cell-based; settings: human
Method in brief: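 HEK293 cells seeded at 2x10⁵ per well; 4 h later, compound added at 100–6.25 µM in quadruplicate in 1% DMSO. MTT read-out at 570 nm after 66 h against vehicle control; IC20 derived by curve fitting.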

[8] = target: CYP2D6 (Homo sapiens, UniProt P10635); assay: Inhibition of recombinant human CYP2D6 expressed in baculovirus infected insect cell microsomes at 1 uM relative to control; type: ADME; method in brief: as §1
[9] = Half life in rat liver S9 fractions at 1 uM in presence of NADPH/UDPGA by LC-MS/MS analysis; type: ADME, tissue-based; method in brief: as §3
[10] = system: Salmonella typhimurium; assay: Mutagenicity in Salmonella typhimurium TA98 up to 100 uM in presence of rat liver S9 fraction by Ames 2 assay; type: toxicity; settings: salmonella enterica subsp. enterica serovar typhimurium; method in brief: as §2
[11] = target: T1, CYP2B6 (Homo sapiens, UniProt P20813); assay: Inhibition of recombinant human CYP2B6 expressed in baculovirus infected insect cell microsomes at 1 uM relative to control; type: ADME; method in brief: as §1
T1 sequence (P20813 whole entry): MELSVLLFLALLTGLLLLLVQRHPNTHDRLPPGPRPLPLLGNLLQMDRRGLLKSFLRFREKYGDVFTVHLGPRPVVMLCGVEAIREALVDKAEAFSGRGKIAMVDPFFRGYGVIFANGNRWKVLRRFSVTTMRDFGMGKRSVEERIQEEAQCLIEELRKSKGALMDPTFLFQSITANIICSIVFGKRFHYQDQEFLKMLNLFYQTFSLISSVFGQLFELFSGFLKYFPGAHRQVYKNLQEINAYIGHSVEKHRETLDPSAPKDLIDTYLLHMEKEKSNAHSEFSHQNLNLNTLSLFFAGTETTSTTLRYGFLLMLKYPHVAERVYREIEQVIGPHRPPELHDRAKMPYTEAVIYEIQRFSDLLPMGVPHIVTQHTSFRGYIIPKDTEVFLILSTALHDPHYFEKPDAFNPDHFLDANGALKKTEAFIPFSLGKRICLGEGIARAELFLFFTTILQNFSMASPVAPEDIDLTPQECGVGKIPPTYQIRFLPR

[12] = target: T2, Cytochrome P450 11B1, mitochondrial (Homo sapiens, UniProt P15538); assay: Inhibition of human CYP11B1 expressed in hamster V79MZ cells using [1,2-3H]-11-deoxycorticosterone as substrate after 6 hrs by HPLC analysis; type: cell-based
T2 sequence (P15538 whole entry): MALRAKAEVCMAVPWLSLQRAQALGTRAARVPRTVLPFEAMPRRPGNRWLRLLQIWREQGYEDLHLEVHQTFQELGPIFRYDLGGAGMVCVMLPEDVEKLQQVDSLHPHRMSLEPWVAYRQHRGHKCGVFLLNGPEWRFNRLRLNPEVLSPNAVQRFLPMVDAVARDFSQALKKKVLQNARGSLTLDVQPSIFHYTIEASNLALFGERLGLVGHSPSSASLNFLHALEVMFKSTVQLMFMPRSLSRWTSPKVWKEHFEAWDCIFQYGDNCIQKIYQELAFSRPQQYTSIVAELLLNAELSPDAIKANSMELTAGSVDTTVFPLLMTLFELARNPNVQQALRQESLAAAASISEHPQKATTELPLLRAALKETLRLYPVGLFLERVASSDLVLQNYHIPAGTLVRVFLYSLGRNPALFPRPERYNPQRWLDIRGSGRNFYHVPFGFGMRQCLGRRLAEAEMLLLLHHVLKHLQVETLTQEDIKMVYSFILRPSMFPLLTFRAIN
Method in brief: (§4)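 V79MZ cells expressing recombinant human CYP11B1 or CYP11B2, or rat CYP11B1, incubated with [1,2-³H]-11-deoxycorticosterone (100 nM) and inhibitor over a range of concentrations; ketoconazole as reference.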

[13] = target: T3, Cytochrome P450 11B1, mitochondrial (Rattus norvegicus, UniProt P15393); assay: Inhibition of rat CYP11B1 expressed in hamster V79MZ cells using [1,2-3H]-11-deoxycorticosterone as substrate after 6 hrs by HPLC analysis; type: cell-based; method in brief: as §4
T3 sequence (P15393 whole entry): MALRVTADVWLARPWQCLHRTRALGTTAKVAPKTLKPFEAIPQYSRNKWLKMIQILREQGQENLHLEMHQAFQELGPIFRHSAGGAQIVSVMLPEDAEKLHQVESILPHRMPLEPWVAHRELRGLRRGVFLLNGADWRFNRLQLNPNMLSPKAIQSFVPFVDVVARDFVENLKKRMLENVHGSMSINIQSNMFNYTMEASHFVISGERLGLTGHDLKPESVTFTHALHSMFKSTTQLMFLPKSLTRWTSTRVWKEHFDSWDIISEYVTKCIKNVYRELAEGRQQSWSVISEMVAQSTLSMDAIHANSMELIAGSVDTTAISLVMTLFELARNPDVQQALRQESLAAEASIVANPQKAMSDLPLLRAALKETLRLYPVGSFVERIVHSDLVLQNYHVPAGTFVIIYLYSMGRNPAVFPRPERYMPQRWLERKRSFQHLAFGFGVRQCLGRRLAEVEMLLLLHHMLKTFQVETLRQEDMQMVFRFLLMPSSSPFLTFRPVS

[14] = Aqueous solubility of the compound in 2% DMSO up to 24 hrs; type: physicochemical
[15] = system: Salmonella typhimurium; assay: Mutagenicity in Salmonella typhimurium TA98 up to 100 uM by Ames 2 assay; type: toxicity; settings: salmonella enterica subsp. enterica serovar typhimurium; method in brief: as §2

Sequence of CYP2C19 (P33261 whole entry): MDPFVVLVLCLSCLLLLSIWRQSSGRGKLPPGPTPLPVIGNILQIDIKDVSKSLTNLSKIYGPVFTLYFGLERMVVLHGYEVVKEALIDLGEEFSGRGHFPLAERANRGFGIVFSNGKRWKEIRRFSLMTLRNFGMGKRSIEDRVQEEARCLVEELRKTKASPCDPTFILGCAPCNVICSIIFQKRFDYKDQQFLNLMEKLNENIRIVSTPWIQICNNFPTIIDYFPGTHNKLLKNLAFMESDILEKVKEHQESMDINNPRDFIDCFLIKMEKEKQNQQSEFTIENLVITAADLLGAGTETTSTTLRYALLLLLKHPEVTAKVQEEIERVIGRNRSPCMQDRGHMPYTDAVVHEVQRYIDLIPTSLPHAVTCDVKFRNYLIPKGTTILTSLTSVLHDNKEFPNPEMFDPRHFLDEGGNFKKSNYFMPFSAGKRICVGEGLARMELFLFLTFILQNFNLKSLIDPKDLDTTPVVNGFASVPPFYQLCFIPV
Sequence of CYP2D6 (P10635 whole entry): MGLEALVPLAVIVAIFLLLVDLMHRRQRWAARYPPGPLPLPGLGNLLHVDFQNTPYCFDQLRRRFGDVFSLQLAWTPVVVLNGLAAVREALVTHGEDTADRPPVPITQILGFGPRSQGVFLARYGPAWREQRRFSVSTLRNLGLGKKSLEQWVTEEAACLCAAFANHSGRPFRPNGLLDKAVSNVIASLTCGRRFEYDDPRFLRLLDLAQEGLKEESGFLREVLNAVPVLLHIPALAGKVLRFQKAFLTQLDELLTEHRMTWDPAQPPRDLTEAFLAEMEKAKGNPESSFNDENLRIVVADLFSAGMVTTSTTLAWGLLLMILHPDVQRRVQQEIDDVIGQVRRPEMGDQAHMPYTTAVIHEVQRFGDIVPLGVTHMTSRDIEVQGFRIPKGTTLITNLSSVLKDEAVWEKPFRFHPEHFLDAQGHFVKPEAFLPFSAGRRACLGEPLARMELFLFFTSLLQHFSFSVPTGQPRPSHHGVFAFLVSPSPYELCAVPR
Sequence of CYP2C9 (P11712 whole entry): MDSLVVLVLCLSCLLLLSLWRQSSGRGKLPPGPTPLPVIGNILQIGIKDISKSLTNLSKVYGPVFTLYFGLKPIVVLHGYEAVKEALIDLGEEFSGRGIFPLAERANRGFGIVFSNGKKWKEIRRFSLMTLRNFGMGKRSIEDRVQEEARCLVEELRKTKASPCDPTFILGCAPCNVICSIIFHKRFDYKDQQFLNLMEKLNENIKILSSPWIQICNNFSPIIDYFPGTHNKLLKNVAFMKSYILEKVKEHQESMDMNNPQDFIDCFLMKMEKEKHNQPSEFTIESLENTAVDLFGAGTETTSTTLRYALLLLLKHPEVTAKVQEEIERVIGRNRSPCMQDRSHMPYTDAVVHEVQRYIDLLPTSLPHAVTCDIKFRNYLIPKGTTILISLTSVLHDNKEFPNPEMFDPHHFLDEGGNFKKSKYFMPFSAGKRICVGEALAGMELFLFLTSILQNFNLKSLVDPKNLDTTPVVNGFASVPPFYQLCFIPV

## Cc1cncc(Cc2cc(-c3ccccc3)no2)c1
[1]
  inhibition at 1 µM: 28%
[2]
  concentration at 4 h: 0.3 µM
[3]
  Activity: Non-Toxic
[4]
  Activity: Non-Toxic
[5]
  inhibition at 1 µM: 8%
[6]
  half-life at 1 µM: 2.42 h
[7]
  IC20 at 66 h: 28000 nM
[8]
  inhibition at 1 µM: 0%
[9]
  half-life at 1 µM: 0.5 h
[10]
  Activity: Non-Toxic
[11]
  inhibition at 1 µM: 3%
[12]
  IC50: 5 nM
[13]
  IC50: 4000 nM
[14]
  solubility at 24 h: > 200 µM
[15]
  Activity: Non-Toxic

## COc1cncc(Cc2cc(-c3ccccc3)no2)c1
[1]
  inhibition at 1 µM: 17%
[2]
  concentration at 4 h: 106 µM
[3]
  Activity: Non-Toxic
[4]
  Activity: Non-Toxic
[5]
  inhibition at 1 µM: 17%
[6]
  half-life at 1 µM: 2.08 h
[7]
  IC20 at 66 h: 42000 nM
[8]
  inhibition at 1 µM: 8%
[9]
  half-life at 1 µM: 0.383 h
[10]
  Activity: Non-Toxic
[11]
  inhibition at 1 µM: 19%
[12]
  IC50: 2 nM
[13]
  IC50: 1800 nM
[14]
  solubility at 24 h: > 200 µM
[15]
  Activity: Non-Toxic
